Holding throughout (format): functional
Assay [1] relates to Rattus norvegicus. In words: In vivo inhibition of PAF induced hypotension in rats after intravenous administration. Particulars: read-out: ID50 (the source's name). A digest of the protocol:
(§1)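 Male Sprague-Dawley rats (180–220 g) were anesthetized with pentobarbital (50 mg/kg ip), with carotid blood pressure recorded. Compound was given iv in saline (1 mL/kg) via a femoral vein 3 min before PAF (0.5 µg/kg iv). Controls received vehicle. Percent inhibition of hypotension versus controls gave ID50 by linear regression over ≥4 doses, each the mean of ≥2 experiments.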

For assay [2], the species on record is Oryctolagus cuniculus. As to the kind of experiment: In vitro inhibition of platelet aggregation (rabbit) induced by PAF. In outline: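 Aggregation of platelet-rich plasma, obtained by spinning blood at 250 g for 10 min at 4 °C. The PRP was diluted with platelet-poor plasma (3000 g, 10 min) to […]. Aggregation was triggered with C18-PAF at 1.5 × 10⁻⁸ M and read on an aggregometer. IC50 was taken by linear regression from one curve of ≥4 concentrations, each the mean of 1–3 experiments.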

For assay [3], the system named is Rattus norvegicus. In words: In vivo inhibition of PAF induced hypotension in rats after intravenous administration. Particulars: read-out: ID50 (the source's name). A digest of the protocol: as §1

Broadly, the IC50 is the concentration that gives 50% inhibition. Lower therefore signals greater potency in that assay. For `CCCCCCCCCCCCCCCCCNC(=O)OCCSCCOC(=O)N(Cc1cccc[n+]1CC)C(=O)C(C)(C)C.[I-]`, in assay [1], the ED50 was 0.33 mg/kg. This molecule gave a 50% inhibitory concentration (IC50) in assay [2] (Oryctolagus cuniculus) of 150 nM.

As to `CCCCCCCCCCCCCCCNC(=O)OCC1CCC(COC(=O)N(Cc2cccc[n+]2CC)C(C)=O)O1.[I-]` (centres undefined), the ED50 in assay [1] is 0.098 mg/kg. This molecule showed an IC50 in assay [2] (Oryctolagus cuniculus) of 72 nM.

Molecule `CCCCCCCCCCCCCCCCCNC(=O)OCCOCCOC(=O)N(Cc1cccc[n+]1CC)C(C)=O` had an IC50 in assay [2] (Oryctolagus cuniculus) of 17 nM.

For `CC[n+]1ccccc1CN(C(C)=O)C(=O)OCCOCCOC(=O)C(C)(C)C.[I-]`, the ED50 in assay [1] is greater than 5 mg/kg. Besides, in assay [2] (Oryctolagus cuniculus), half-maximal inhibition (IC50) was put at 1700 nM.

In the case of `CCCCCCCCCCCCCCCCCNC(=O)OCCSCCOC(=O)N(Cc1cccc[n+]1CC)C(=O)CCCCCCCCCCCCCCC.[I-]`, the ED50 in assay [1] was greater than 5 mg/kg. Moreover, in assay [2] (Oryctolagus cuniculus), the IC50 worked out at 8700 nM.

In the case of `CCCCCCCCCCCCCCCCCCNC(=O)OCCOCCOC(=O)N(Cc1cccc[n+]1CC)C(C)=O.[I-]`, the ED50 in assay [1] was found to be 0.019 mg/kg. For the same molecule, half-maximal inhibition in assay [2] (Oryctolagus cuniculus) (IC50) was put at 18 nM.

As for `CCCCCCCCCCCCCCCCCCOCCOCCOC(=O)N(Cc1cccc[n+]1CC)C(C)=O.[I-]`, the ED50 in assay [1] is 0.024 mg/kg. The molecule also had an IC50 in assay [2] (Oryctolagus cuniculus) of 22 nM.

Regarding `CCCCCCCCCCCCCCCCCNC(=O)OCCSCCOC(=O)N(Cc1cccc[n+]1CC)C(C)=O` [listing 1 of 3 here], in assay [2], inhibition was half-maximal at 5.6 nM (IC50).

As to `CCCCCCCCCCCCCCCCCCCCOC(=O)N(Cc1cccc[n+]1CC)C(C)=O.[I-]`, the ED50 in assay [1] is 0.33 mg/kg. The molecule also came in with an IC50 in assay [2] (Oryctolagus cuniculus) of 160 nM.

`CCCCCCCCCCCCCCCCCNC(=O)OCC[S+]([O-])CCOC(=O)N(Cc1cccc[n+]1CC)C(C)=O.[I-]` (centres undefined): the ED50 in assay [1] was 0.025 mg/kg. The same molecule returned an IC50 in assay [2] (Oryctolagus cuniculus) of 27 nM.

`CCCCCCCCCCCCCCCCCNC(=O)OCCS(=O)(=O)CCOC(=O)N(Cc1cccc[n+]1CC)C(C)=O.[I-]`: the ED50 in assay [1] turned out to be 0.019 mg/kg. In addition, half-maximal inhibition in assay [2] (Oryctolagus cuniculus) (IC50) required 11 nM.

The molecule `CC[n+]1ccccc1CN(C(C)=O)C(=O)OCCOCCOC(=O)NCCCc1ccccc1` came in with a concentration for half-maximal inhibition (IC50) in assay [2] (Oryctolagus cuniculus) of 1300 nM.

On to `CCCCCCCCCCCCCCCCCCNC(=O)OCC(COC(=O)N(Cc1cccc[n+]1CC)C(C)=O)OC.[I-]` (centres undefined), for which the ED50 in assay [1] was found to be 0.011 mg/kg. The molecule also registered an IC50 in assay [2] of 11 nM.

`CCCCCCCCCCCCCCCCCCNC(=O)OCCCOC(=O)N(Cc1cccc[n+]1CC)C(C)=O.[I-]`: the ED50 in assay [1] came to 0.02 mg/kg. It took 23 nM to reach half-maximal inhibition in assay [2] (Oryctolagus cuniculus) (IC50).

Turning to `CCCCCCCCCCCCCCCCCNC(=O)OCCOCCOC(=O)N(Cc1cccc[n+]1C)C(C)=O`, the half-inhibitory concentration (IC50) in assay [2] (Oryctolagus cuniculus) turned out to be 55 nM.

In assay [2] (Oryctolagus cuniculus), `CCCCCCCCCCCCCCCNC(=O)OCCOCCOC(=O)N(Cc1cccc[n+]1CC)C(=O)OCC` had an IC50 of 23 nM.

`CCCCCCCCCCCCCCCNC(=O)OCC1COC(COC(=O)N(Cc2cccc[n+]2CC)C(C)=O)O1.[I-]` (centres undefined): the ED50 in assay [1] came to 0.085 mg/kg. The IC50 in assay [2] (Oryctolagus cuniculus) was found to be 7.5 nM.

`CCCCCCCCCCCCCCCCCNC(=O)OCCSCCOC(=O)N(Cc1cccc[n+]1CC)C(C)=O` [listing 2 of 3 here] returned an IC50 in assay [2] of 12 nM.

Regarding `CCCCCCCCCCCCCCCNC(=O)OCCCCCOC(=O)N(Cc1cccc[n+]1CC)C(C)=O`, the IC50 in assay [2] (Oryctolagus cuniculus) amounted to 24 nM.

As for `CCSCCOC(=O)N(Cc1cccc[n+]1CC)C(C)=O.[I-]`, in assay [1], the ED50 amounted to 0.37 mg/kg. Further, the IC50 in assay [2] (Oryctolagus cuniculus) was found to be 190 nM.

The molecule `CCCCCCCCCCCCCCCCCCOCCSCCOC(=O)N(Cc1cccc[n+]1CC)C(C)=O` gave a concentration for half-maximal inhibition (IC50) in assay [2] (Oryctolagus cuniculus) of 15 nM.

Regarding `CCCCCCCCCCCCCCCCOCCSCCOC(=O)N(Cc1cccc[n+]1CC)C(C)=O`, inhibition in assay [2] (Oryctolagus cuniculus) was half-maximal at 5.1 nM (IC50).

The molecule `CCCCCCCCCCCCCCCCCNC(=O)OCCOCCOC(=O)N(Cc1cccc[n+]1CC)C(=O)OCC` came in with an IC50 in assay [2] (Oryctolagus cuniculus) of 8.8 nM.

Turning to `CCCCCCCCCCCCCCCNC(=O)OCCOCCOC(=O)N(Cc1cccc[n+]1CCC)C(C)=O`, the concentration for half-maximal inhibition (IC50) in assay [2] (Oryctolagus cuniculus) was found to be 230 nM.

As to `CCCCCCCCCCCCCCCCCNC(=O)OCCSCCOC(=O)N(Cc1cccc[n+]1CC)C(=O)c1ccccc1OC.[I-]`, the ED50 in assay [1] came out at 0.019 mg/kg. Further, half-maximal inhibition in assay [2] (Oryctolagus cuniculus) (IC50) required 9.1 nM.

`CCCCCCCCCCCCCCCCCCCCCCOC(=O)N(Cc1cccc[n+]1CC)C(C)=O.[I-]`: the ED50 in assay [1] stood at 0.53 mg/kg. Besides, the half-maximal inhibitory concentration (IC50) in assay [2] (Oryctolagus cuniculus) came to 1400 nM.

For `CCCCCCCCCCCCCCCCCNC(=O)OCCSCCOC(=O)N(Cc1cccc[n+]1CC)C(=O)OCC.[I-]`, in assay [1], the ED50 worked out at 0.028 mg/kg. For the same molecule, in assay [2] (Oryctolagus cuniculus), it took 18 nM to reach half-maximal inhibition (IC50).

`CCCCCCCCCCCCCCCNC(=O)OCCOCCOC(=O)CCCCC[n+]1ccsc1.Cc1ccc(S(=O)(=O)[O-])cc1`: in assay [1], the ED50 was greater than 5 mg/kg. Further, the IC50 in assay [2] (Oryctolagus cuniculus) is 12000 nM.

Consider `CCCCCCCCCCCCCCCCNC(=O)OCCSCCOC(=O)N(Cc1cccc[n+]1CC)C(C)=O.[I-]`, for which, in assay [1], the ED50 turned out to be 0.01 mg/kg. Inhibition in assay [2] (Oryctolagus cuniculus) was half-maximal at 14 nM (IC50).

Turning to `CCCCCCCCCCCCCCCNC(=O)OCCOCCOCCOC(=O)N(Cc1cccc[n+]1CC)C(C)=O.[I-]`, the ED50 in assay [1] came out at 0.028 mg/kg. In assay [2] (Oryctolagus cuniculus), the IC50 came to 12 nM.

As to `CCCCCCCCCCCCCCCNC(=O)OCCSCCOC(=O)N(Cc1cccc[n+]1CC)C(C)=O.[I-]`, the ED50 in assay [1] came to 0.04 mg/kg. Also, 8.4 nM corresponded to half-maximal inhibition in assay [2] (Oryctolagus cuniculus) (IC50).

Turning to `CCCCCCCCCCCCCCCNC(=O)OCCOCCOC(=O)N(Cc1cccc[n+]1CC)C(C)=O`, in assay [2] (Oryctolagus cuniculus), the midpoint of inhibition, the IC50, lay at 22 nM.

With `CCCCCCCCCCCCCCCNC(=O)OCC1OCC(COC(=O)N(Cc2cccc[n+]2CC)C(C)=O)O1.[I-]` (centres undefined), the ED50 in assay [1] was 0.11 mg/kg. In assay [2] (Oryctolagus cuniculus), the IC50 amounted to 26 nM.

Take `CCOC(=O)N(Cc1cccc[n+]1CC)C(C)=O.[I-]`: the ED50 in assay [1] was greater than 5 mg/kg. Besides, the IC50 in assay [2] (Oryctolagus cuniculus) turned out to be 24000 nM.

In the case of `CC[n+]1ccccc1CN(C(C)=O)C(=O)OCCOCCOC(=O)NCC1CCCCC1`, inhibition in assay [2] (Oryctolagus cuniculus) was half-maximal at 2000 nM (IC50).

On to `CCCCCCCCCCCCCCCCCCOC(=O)N(Cc1cccc[n+]1CC)C(C)=O.[I-]`, for which the ED50 in assay [1] stood at 0.17 mg/kg. This molecule gave a concentration for half-maximal inhibition (IC50) in assay [2] (Oryctolagus cuniculus) of 870 nM.

In turn, `CCCCCCCCCCCCCCCCCNC(=O)OCCSCCOC(=O)N(Cc1cccc[n+]1CC)C(C)=O` [listing 3 of 3 here] gave a half-maximal inhibitory concentration (IC50) in assay [2] of 8.6 nM.

`CCCCCCCCCCCCCCCCCCNC(=O)OCCSCCOC(=O)N(Cc1cccc[n+]1CC)C(C)=O.[I-]`: in assay [1], the ED50 was 0.015 mg/kg. The molecule further showed an IC50 in assay [2] (Oryctolagus cuniculus) of 5.9 nM.

`CCCCCCCCCCCCCCCCCCNC(=O)OCC(COC(=O)N(Cc1cccc[n+]1CC)C(C)=O)OC.[Cl-]` (centres undefined) [CV-6209]: the ED50 in assay [3] amounted to 7.8 µg/kg. In assay [2] (Oryctolagus cuniculus), this molecule registered a half-maximal inhibitory concentration (IC50) of 12 nM.

The values are drawn from ChEMBL document CHEMBL1125800, “Design of potent linear PAF antagonists” (J Med Chem, 1991).
